Calls of active or inactive are those of the source. The calls are words filed in the database; no cut-off is given here.
What was measured:
HUVEC [1] = assay: Inhibition of VEGF-stimulated network formation in HUVEC at 1 uM; type: functional, cell-based; settings: Homo sapiens
In short: (§1)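 HUVEC (4 × 10^5) in RPMI 1640 were seeded on solidified Matrigel (prepared 30 min at 37°C), with or without 1 μM test agent. Cultures were kept at 37°C and photographed at 0 and 24 h to assess capillary tube and network formation.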

Homo sapiens [2] = assay: Inhibition of activated form of VEGF expression in human GEO tumor xenografts in BALB/c mouse at 1 mg/kg, ip three times a week for 4 weeks measured after 8 weeks by ELISA; type: functional, organism-based; set-up: dose 1 mg/kg
HUVEC [3] = assay: Inhibition of adhesion to matrix in HUVEC at 1 uM by cell adhesion assay; type: functional, cell-based; settings: Homo sapiens
In short: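 Wells were precoated for 1 h with Matrigel (1 mg/ml) or 0.1% BSA in serum-free medium as a negative control. HUVEC (20,000 per well) were then plated in serum-free medium with or without 1 μM test agent, and adherent cells were quantified.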

LS174T [4] = assay: Antitumor activity against human LS174T tumor xenografted BALB/c mouse assessed as tumor volume at 1 mg/kg, ip three times a week for 4 weeks measured after 8 weeks; type: functional; settings: route intraperitoneal
In short: (§2)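 Athymic nude mice, five weeks old, received s.c. GEO, LS174T or GEO-CR colon cancer cells (10^7 per mouse) in Matrigel. Tumors were detected after 7 days and groups of 10 were randomized. Dosing was i.p. at 1 mg/kg three times per week for 4 weeks. Tumor volume = π/6 × larger diameter × (smaller diameter)². Groups were compared by Student's t test.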

Homo sapiens [5] = assay: Potentiation of bevacizumab-induced inhibition of activated form of pAkt expression in human GEO tumor xenografts in BALB/c mouse at 1 mg/kg, ip three times a week for 4 weeks measured after 8 weeks by ELISA; type: functional, organism-based; set-up: dose 1 mg/kg
Homo sapiens [6] = assay: Potentiation of bevacizumab-induced antitumor activity against human GEO tumor xenografted BALB/c mouse at 1 mg/kg, ip three times a week for 4 weeks measured after 8 weeks; type: functional, organism-based; set-up: dose 1 mg/kg
In short: (§3)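 Athymic nude mice, five weeks old, received s.c. GEO, LS174T or GEO-CR cells (10^7 per mouse) in Matrigel and were randomized at day 7, 10 per group. Dosing was i.p. 1 mg/kg three times weekly plus i.p. bevacizumab 5 mg/kg twice weekly, on days 7–11, 14–18 and 21–25; only the first agent continued on days 28–32. Tumor volume = π/6 × larger × (smaller diameter)². Analysis was by Student's t test.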

LS174T [7] = assay: Potentiation of bevacizumab-induced antitumor activity against human LS174T tumor xenografted BALB/c mouse at 1 mg/kg, ip three times a week for 4 weeks measured after 8 weeks; type: functional; settings: route intraperitoneal; in short: as §3
[8] = Potentiation of cetuximab-induced cytotoxicity in human MDA468 cells assessed as lysis at 5 uM by ADCC assay; type: functional, MDA-MB-468
In short: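 Effector cells were nonadherent PBLs from human PBMCs, preincubated 24 h with or without 5 μM test agent. MDA468 targets were loaded with BATDA, treated with or without cetuximab (10 μg/ml), and mixed with effectors at varying ratios for 2 h at 37°C. Lysis was read by europium fluorescence in the supernatant.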

LS174T [9] = assay: Potentiation of bevacizumab-induced antitumor activity against human LS174T tumor xenografted BALB/c mouse assessed as induction of necrosis at 1 mg/kg, ip three times for week for 4 weeks measured after 8 weeks; type: functional; settings: route intraperitoneal
In short: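 LS174T s.c. xenografts (10^7 cells in Matrigel) in nude mice received the combined i.p. schedule (1 mg/kg three times weekly plus bevacizumab 5 mg/kg twice weekly). Necrosis was judged by pathological and immunohistochemical analysis of formalin-fixed paraffin sections (5 μm).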

HUVEC [10] = assay: Inhibition of migration in HUVEC at 1 uM by wound healing assay; type: functional, cell-based; settings: Homo sapiens
Homo sapiens [11] = assay: Inhibition of mVEGF level in human GEO tumor xenografted in BALB/c mouse at 1 mg/kg, ip three times a week for 4 weeks measured after 8 weeks by ELISA; type: functional, organism-based; set-up: dose 1 mg/kg
In short: (§4)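 Serum was taken from killed xenograft-bearing mice and assayed by sandwich ELISA. Plates were coated overnight at 4°C with anti-hVEGF or anti-mVEGF polyclonal antibody (1 μg/ml in PBS, pH 7.5), with avidin–biotinylated HRP detection and absorbance read at 490 nm. Concentrations came from linear regression of recombinant hVEGF or mVEGF standard curves.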

Homo sapiens [12] = assay: Potentiation of bevacizumab-induced inhibition of mVEGF level in human GEO tumor xenografted in BALB/c mouse at 1 mg/kg, ip three times a week for 4 weeks measured after 8 weeks by ELISA; type: functional, organism-based; set-up: dose 1 mg/kg; in short: as §4
HUVEC [13] = assay: Inhibition of VEGF-stimulated capillary tube formation in HUVEC at 1 uM; type: functional, cell-based; settings: Homo sapiens; in short: as §1
Homo sapiens [14] = assay: Inhibition of hVEGF level in human GEO tumor xenografts in BALB/c mouse at 1 mg/kg, ip three times a week for 4 weeks measured after 8 weeks by ELISA; type: functional, organism-based; set-up: dose 1 mg/kg; in short: as §4
Homo sapiens [15] = assay: Antitumor activity in cetuximab-resistant human GEO-CR tumor xenografted BALB/c mouse at 1 mg/kg, ip administered 3 times per week for 4 weeks; type: functional, organism-based; set-up: dose 1 mg/kg; in short: as §2
[16] = Potentiation of bevacizumab-induced antitumor activity in cetuximab-resistant human GEO-CR tumor xenografted BALB/c mouse assessed tumor volume at 1 mg/kg, ip; type: functional; settings: route intraperitoneal; in short: as §3
Homo sapiens [17] = assay: Inhibition of activated form of pMAPK expression in human GEO tumor xenografts in BALB/c mouse at 1 mg/kg, ip three times a week for 4 weeks measured after 8 weeks by ELISA; type: functional, organism-based; set-up: dose 1 mg/kg
Homo sapiens [18] = assay: Potentiation of bevacizumab-induced inhibition of activated form of VEGF expression in human GEO tumor xenografts in BALB/c mouse at 1 mg/kg, ip three times a week for 4 weeks measured after 8 week by ELISA; type: functional, organism-based; set-up: dose 1 mg/kg
Homo sapiens [19] = assay: Antitumor activity against human GEO tumor xenografted BALB/c mouse at 1 mg/kg, ip three times a week for 4 weeks measured after 8 weeks; type: functional, organism-based; set-up: dose 1 mg/kg; in short: as §2
Homo sapiens [20] = assay: Potentiation of bevacizumab-induced inhibition of hVEGF level in human GEO tumor xenografts in BALB/c mouse at 1 mg/kg, ip three times a week for 4 weeks measured after 8 weeks by ELISA; type: functional, organism-based; set-up: dose 1 mg/kg; in short: as §4
Homo sapiens [21] = assay: Inhibition of activated form of pAkt expression in human GEO tumor xenografts in BALB/c mouse at 1 mg/kg, ip three times a week for 4 weeks measured after 8 weeks by ELISA; type: functional, organism-based; set-up: dose 1 mg/kg
Homo sapiens [22] = assay: Inhibition of total amount of MAPK and Akt in human GEO tumor xenografts in BALB/c mouse at 1 mg/kg, ip three times a week for 4 weeks measured after 8 weeks by ELISA; type: functional, organism-based; set-up: dose 1 mg/kg
Homo sapiens [23] = assay: Potentiation of bevacizumab-induced inhibition of activated form of pMAPK expression in human GEO tumor xenografts in BALB/c mouse at 1 mg/kg, ip three times a week for 4 weeks measured after 8 weeks by ELISA; type: functional, organism-based; set-up: dose 1 mg/kg

**Q.** Which Activity (HUVEC [1]) does the source give for Cc1cn([C@H]2C[C@H](OP(O)(=S)OC[C@H]3O[C@@H](n4ccc(N)nc4=O)[C@H](O)[C@@H]3OP(O)(=S)OC[C@H]3O[C@@H](n4cc(C)c(=O)[nH]c4=O)C[C@@H]3OP(O)(=S)OC[C@H]3O[C@@H](n4cnc5c(=O)nc(N)[nH]c54)[C@H](O)[C@@H]3OP(O)(=S)OC[C@H]3O[C@@H](n4cnc5c(N)ncnc54)[C@H](O)[C@@H]3OP(O)(=S)OC[C@H]3O[C@@H](n4ccc(N)nc4=O)[C@H](O)[C@@H]3OP(O)(=S)OC[C@H]3O[C@@H](n4ccc5c(=O)nc(N)[nH]c54)C[C@@H]3OP(O)(=S)OC[C@H]3O[C@@H](n4cc(C)c(=O)[nH]c4=O)C[C@@H]3OP(O)(=S)OC[C@H]3O[C@@H](n4cc(C)c(=O)[nH]c4=O)C[C@@H]3OP(O)(=S)OC[C@H]3O[C@@H](n4ccc(N)nc4=O)[C@H](O)[C@@H]3OP(O)(=S)OC[C@H]3O[C@@H](n4cc(C)c(=O)[nH]c4=O)C[C@@H]3OP(O)(=S)OCC(O)COP(O)(=S)O[C@H]3C[C@H](n4cc(C)c(=O)[nH]c4=O)O[C@@H]3COP(O)(=S)O[C@H]3[C@@H](O)[C@H](n4ccc(=N)[nH]c4=O)O[C@@H]3COP(O)(=S)O[C@H]3C[C@H](n4cc(C)c(=O)[nH]c4=O)O[C@@H]3COP(O)(=S)O[C@H]3C[C@H](n4cc(C)c(=O)[nH]c4=O)O[C@@H]3COP(O)(=S)O[C@H]3C[C@H](n4ccc5c(=O)nc(N)[nH]c54)O[C@@H]3COP(O)(=S)O[C@H]3[C@@H](O)[C@H](n4ccc(N)nc4=O)O[C@@H]3COP(O)(=S)O[C@H]3[C@@H](O)[C@H](n4cnc5c(N)ncnc54)O[C@@H]3COP(O)(=S)O[C@H]3[C@@H](O)[C@H](n4cnc5c(=O)nc(N)[nH]c54)O[C@@H]3COP(O)(=S)O[C@H]3C[C@H](n4cc(C)c(=O)[nH]c4=O)O[C@@H]3COP(O)(=S)O[C@H]3[C@@H](O)[C@H](n4ccc(N)nc4=O)O[C@@H]3COP(O)(=S)O[C@H]3C[C@H](n4cc(C)c(=O)[nH]c4=O)O[C@@H]3CO)[C@@H](CO)O2)c(=O)[nH]c1=O (stereo partly drawn) here?
**A.** Its Activity is “Active”.

**Q.** And the Activity (Homo sapiens [2])?
**A.** The Activity was “Active”.

**Q.** And the Activity (HUVEC [3])?
**A.** Its Activity is “Active”.

**Q.** What about the Activity (LS174T [4]) of the same molecule?
**A.** The Activity was 1.6 cm3.

**Q.** And the Activity (Homo sapiens [5])?
**A.** The Activity was “Active”.

**Q.** What about the Activity (Homo sapiens [6]) of the same molecule?
**A.** Its Activity is “Active”.

**Q.** And the Activity (LS174T [7])?
**A.** The Activity was 95%.

**Q.** And the Activity [8]?
**A.** Its Activity is 60%.

**Q.** What about the Activity (LS174T [9]) of the same molecule?
**A.** The Activity was 90%.

**Q.** What about the Activity (HUVEC [10]) of the same molecule?
**A.** The Activity was “Active”.

**Q.** What about the Activity (Homo sapiens [11]) of the same molecule?
**A.** Its Activity is “inactive”.

**Q.** What about the Activity (Homo sapiens [12]) of the same molecule?
**A.** Its Activity is “inactive”.

**Q.** What about the Activity (HUVEC [13]) of the same molecule?
**A.** The Activity was “Active”.

**Q.** And the Activity (Homo sapiens [14])?
**A.** The Activity was “Active”.

**Q.** What about the Activity (Homo sapiens [15]) of the same molecule?
**A.** The Activity was “inactive”.

**Q.** And the Activity [16]?
**A.** The Activity was 0.15 cm3.

**Q.** And the Activity (Homo sapiens [17])?
**A.** The Activity was “Active”.

**Q.** What about the Activity (Homo sapiens [18]) of the same molecule?
**A.** Its Activity is “Active”.

**Q.** And the Activity (Homo sapiens [19])?
**A.** The Activity was “Active”.

**Q.** And the Activity (Homo sapiens [20])?
**A.** The Activity was “Active”.

**Q.** What about the Activity (Homo sapiens [21]) of the same molecule?
**A.** Its Activity is “Active”.

**Q.** What about the Activity (Homo sapiens [22]) of the same molecule?
**A.** Its Activity is “inactive”.

**Q.** What about the Activity (Homo sapiens [23]) of the same molecule?
**A.** Its Activity is “Active”.

Reference: ChEMBL document CHEMBL1156490, “TLR9 agonist acts by different mechanisms synergizing with bevacizumab in sensitive and cetuximab-resistant colon cancer xenografts” (2007)
